# Test results published in ChEMBL document CHEMBL1148626, “Synthesis and biological evaluation of novel, peripherally selective chromanyl imidazolethione-based inhibitors of dopamine beta-hydroxylase” (2006).
# The source made the active and inactive calls. The calls are words filed in the database; no cut-off is given here.
# Columns and labels:
# [1] = target: T1, Dopamine beta-hydroxylase (Homo sapiens) (UniProt P09172); assay: Effect on DBH activity in presence of dopamine by measuring Noradrenaline level; format: functional; set-up: concentration or dose not given beside the values
# T1 sequence (whole entry): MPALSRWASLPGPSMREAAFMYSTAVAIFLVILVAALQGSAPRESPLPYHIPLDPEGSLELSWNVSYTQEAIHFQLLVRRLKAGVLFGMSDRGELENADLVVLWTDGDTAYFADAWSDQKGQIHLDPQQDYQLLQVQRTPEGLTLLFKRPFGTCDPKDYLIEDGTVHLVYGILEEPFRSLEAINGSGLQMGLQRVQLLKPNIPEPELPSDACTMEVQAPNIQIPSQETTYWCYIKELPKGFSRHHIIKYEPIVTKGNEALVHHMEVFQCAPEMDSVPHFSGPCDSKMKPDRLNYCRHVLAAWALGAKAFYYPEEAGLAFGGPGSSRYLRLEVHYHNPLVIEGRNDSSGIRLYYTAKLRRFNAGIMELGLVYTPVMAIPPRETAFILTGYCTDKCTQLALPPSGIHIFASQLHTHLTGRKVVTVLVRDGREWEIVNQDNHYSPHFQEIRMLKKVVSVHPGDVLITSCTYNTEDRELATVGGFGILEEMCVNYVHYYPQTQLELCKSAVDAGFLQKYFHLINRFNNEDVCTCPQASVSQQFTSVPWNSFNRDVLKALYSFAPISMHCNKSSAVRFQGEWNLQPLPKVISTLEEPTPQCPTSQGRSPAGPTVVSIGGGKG
# Method in brief: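 Inhibitor at 5 µM in 200 mM sodium acetate pH 5.0 containing N-ethylmaleimide, CuSO4, catalase, pargyline, fumarate and 20 mM ascorbate. Preincubated 20 min at 37 °C, then dopamine added as substrate and reacted 45 min at 37 °C. Stopped with perchloric acid and filtered. Noradrenaline formed quantified by HPLC-ECD (0.75 V). Residual activity given as % of control, mean ± SEM of three experiments.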
# [2] = tested on: Mus musculus; assay: Decrease in noradrenaline tissue levels in mice heart at 100 mg/kg, po after 18 hrs; format: functional, organism-based; set-up: dose 100 mg/kg; settings: NMR1
# Method in brief: (§1)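 Male NMRI mice housed 10 per cage on a 12 h light/dark cycle at 22 °C. Compound given at 100 mg/kg by oral gavage in water vehicle. Animals decapitated at set times postdose; heart tissue held in 0.2 M perchloric acid for 12 h at 4 °C in the dark, then filtered. NA measured by HPLC with electrochemical detection. Expressed as % of vehicle control, mean ± SEM, n=4 per group.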
# [3] = species: Rattus norvegicus; assay: Decrease in noradrenaline tissue levels in rat brain parietal and frontal cortex; format: functional, organism-based; settings: Wistar, Cerebral cortex
# Method in brief: (§2)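 Male Wistar rats dosed orally by gavage at 100 mg/kg, with water as vehicle. Killed by decapitation 9 h postdose. Frontal and parietal cortex, left atrium and left ventricle taken, extracted in 0.2 M perchloric acid (12 h, 4 °C, dark) and filtered. Noradrenaline by HPLC-electrochemical detection, as % of control without inhibitor. Mean ± SEM, four animals per group.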
# [4] = tested on: Rattus norvegicus; assay: Decrease in noradrenaline tissue levels in rat at 100 mg/kg, po after 9 hrs; format: functional, organism-based; set-up: dose 100 mg/kg; settings: Wistar; method in brief: as §2
# [5] = tested on: Mus musculus; assay: Time for maximum effect for noradrenaline tissue reduction at 100 mg/kg, po; format: functional, organism-based; set-up: dose 100 mg/kg; settings: NMR1
# Method in brief: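 Mice given 100 mg/kg orally in water by gavage. Heart taken 6, 9, 18 and 24 h postdose and extracted in 0.2 M perchloric acid. Noradrenaline measured by HPLC with electrochemical detection, as % of control without inhibitor. Mean ± SEM, four animals per group. Time of maximum effect taken from the time course.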
# [6] = species: Mus musculus; assay: Effect on noradrenaline levels in mouse left ventricle after 9 hrs; format: functional, organism-based; settings: NMR1, Heart left ventricle
# Method in brief: (§3)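 Male NMRI mice given test compound or vehicle (water) orally by gavage at a range of doses. At 9 h postdose, decapitation. Tissue (left ventricle or brain parietal cortex) weighed, held in 0.2 M perchloric acid 12 h at 4 °C in the dark, then filtered by centrifugation. Noradrenaline measured by HPLC with electrochemical detection. Value given as % of vehicle control.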
# [7] = species: Mus musculus; assay: Decrease in noradrenaline tissue levels in mouse brain parietal cortex after 9 hrs; format: functional, organism-based; settings: NMR1; method in brief: as §3
# [8] = tested on: Mus musculus; assay: Effect on recovery of noradrenaline levels in mice at 100 mg/kg after 24 hrs; format: functional; method in brief: as §1
Structure (SMILES),Activity [1],also measured
NCCc1cnc(S)n1[C@H]1COc2ccc(O)cc2C1,0%,
CNCCc1c[nH]c(=S)n1[C@H]1COc2c(F)cc(F)cc2C1,2.6%,
NCCc1cnc(S)n1[C@H]1COc2c(cc(F)c(F)c2F)C1,8.2%,
NCCc1cnc(S)n1[C@H]1COc2cc(Cc3ccccc3)c(O)cc2C1,86.1%,
COc1cc(Cl)c2c(c1)C[C@@H](n1c(CCN)cnc1S)CO2,94%,
NCCc1cnc(S)n1[C@@H]1COc2c(F)cc(F)cc2C1,50.2%,
NCc1cnc(S)n1[C@H]1COc2ccccc2C1,0%,
NCCc1cnc(S)n1[C@H]1CCc2c(F)cc(F)cc2C1,1.6%,Activity [2]: Active
CNCCc1cnc(S)n1[C@H]1COc2ccc(O)cc2C1,15.5%,
NCCc1cnc(S)n1C1CSc2ccc(O)cc2C1 (stereo unspecified),27.3%,
NCc1cnc(S)n1[C@H]1COc2ccc(O)cc2C1,17.8%,
Cl.NCc1c[nH]c(=S)n1[C@H]1CCc2c(F)cc(F)cc2C1 [NEPICASTAT HYDROCHLORIDE],0%,Activity [3]: Active; Activity [4]: Active; Tmax [5]: 9 h; Activity [6]: Dose-dependent effect; Activity [7]: Dose-dependent effect; Activity [2]: Active; Activity [8]: 50%
NCCc1cnc(S)n1[C@H]1COc2c(cccc2[N+](=O)[O-])C1,53.2%,
COc1ccc2c(c1)C[C@@H](n1c(CCNCc3ccccc3)cnc1S)CO2,66%,
Cl.NCCc1cnc(S)n1[C@H]1COc2c(F)cc(F)cc2C1,3.3%,Activity [3]: inactive; Activity [4]: Active; Tmax [5]: 9 h; Activity [6]: Dose-dependent effect; Activity [7]: inactive; Activity [2]: Active; Activity [8]: 50%
NCCc1cnc(S)n1[C@H]1COc2ccccc2C1,3%,
COc1cccc2c1OC[C@H](n1c(CCN)cnc1S)C2,6.9%,
NCc1cnc(S)n1[C@H]1COc2c(F)cc(F)cc2C1,4.1%,Activity [2]: Active
Oc1ccc2c(c1)C[C@@H](n1c(CCNCc3ccccc3)cnc1S)CO2,4.5%,
NCCc1cnc(S)n1[C@H]1COc2ccc(F)cc2C1,8%,
NCCc1cnc(S)n1[C@H]1COc2ccc([N+](=O)[O-])cc2C1,94.8%,
NCCc1cnc(S)n1[C@H]1CCc2ccccc2C1,16.8%,
NCCc1cnc(S)n1[C@H]1COc2c(O)cccc2C1,125%,
COc1ccc2c(c1)CC(n1c(CCN)cnc1S)CS2 (stereo unspecified),99.4%,
NCCc1cnc(S)n1[C@H]1COc2cc(F)c(F)cc2C1,9.4%,
NCCCc1cnc(S)n1[C@H]1CCc2c(F)cc(F)cc2C1,8.1%,
COc1ccc2c(c1)C[C@@H](n1c(CCN)cnc1S)CO2,54.5%,
COc1cc(Cl)cc2c1OC[C@H](n1c(CCN)cnc1S)C2,36.7%,
CNCCc1cnc(S)n1[C@H]1COc2ccccc2C1,2.2%,
NCCc1cnc(S)n1[C@H]1COc2c(F)cccc2C1,6.9%,
